Each structure is given as a SMILES string.

The series is described as follows: Toxicity liver stage against HepG2, at 10uM. The class given is cell-based. The note with it: human, HepG2-A16-CD81EGFP cells; read-out: INHIBITION
Details: test concentration 10 uM, cell line HepG2-A16-CD81EGFP. Summed up: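 Uninfected HepG2-A16-CD81EGFP cells, 3 × 10^3 per well, 1536-well, plated on prespotted compound at 10 μM final, parasite-free screening media added to match infected plates; puromycin 10 μM positive, DMSO 0.5% negative; run in parallel with 48 h PbLuc assay at 37 °C, 5% CO2; viability by CellTiter-Glo luminescence, normalized to controls.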
On to `CCOCC1CCN(C(=O)c2sc(C)cc2OC(F)F)CC1`, for which the cytotoxicity at 10 µM turned out to be 7.95%. Regarding `O=C(NC[C@H]1C[C@@H]2CCN1C[C@@H]2CN1CCCCC1)Nc1ccccc1`, the cytotoxicity at 10 µM stood at 10%. As for `O=C(Nc1cccnc1)Nc1ccn(CC(F)F)n1`, the figure is -4.63%; as for `CC(C)CSCCN1CCN(S(C)(=O)=O)CC1`, -3.66%; as for `CC(C)NC(=O)Cn1ccc2c(Cl)cccc21`, 7.46%.

`CC(C)Oc1ccc2c(NC(=O)CN(C)C)nn(CC(F)(F)F)c2c1`: the cytotoxicity at 10 µM stood at 1.6%. As for `COc1cccc2cc(CNC(=O)N3CCOC(C)(C)C3)oc12`, the figure is -14.8%; as for `Cc1csc(C2(NCc3nnc(-c4ccco4)o3)CCCC2)n1`, 0.416%; as for `CC(C)c1ncc2c(n1)CN(Cc1nc(-c3ccsc3)no1)CC2`, 2.05%. The figure for `CCc1nc(-c2cccc(C(=O)O)c2)no1` is -10%; for `CCN(CC1CCOC1)C(=O)Nc1ccc(N2CCCC2)nc1` (stereo not drawn) it is -7.1%; for `COCCC1(C(=O)O)CCCN(C(=O)c2cc(F)ccc2OC)C1` (stereo not drawn) it is -11.4%.

With `O=c1c(NCCOCCO)c(N2CCN(c3ccccc3)CC2)c1=O`, the cytotoxicity at 10 µM is -5.64%.

Take `CNC(=O)c1cc(S(=O)(=O)C(C)C)cs1`: the cytotoxicity at 10 µM was found to be 5.08%.

Turning to `COc1ccc(N2CCNC(C(N)=O)C2)cc1` (stereo not drawn), the cytotoxicity at 10 µM was -4.8%. The figure for `O=C1C(N2CCOCC2)CCCN1Cc1cccc(C(F)(F)F)c1` (stereo not drawn) is 0.174%; for `Cc1nc(N(C)C)nc(C)c1NC(=O)c1ccccc1C(F)(F)F` it is -1.94%. With `Cc1cc(NC(=O)NCCc2cscn2)nn1C`, the cytotoxicity at 10 µM was 2.24%. As for `CC(C)NC(=O)[C@@]12CCO[C@@H]1CCN(Cc1ccco1)C2`, the figure is -3.31%; as for `CN(C(=O)Cc1cccs1)C1CCN(c2ccccn2)CC1`, -3.54%; as for `CC(C)(C)CNC[C@H]1Cn2ccnc2CO1`, -6.17%. As for `COCCCNC(=O)c1ccn(-c2ccc3ccccn23)n1`, the figure is -0.987%; as for `CCOc1cccc(C(=O)N2CCC3(CC2)[C@H](O)C[C@@H]3OC)c1`, 2.01%.

With `Cc1cc(C(=O)N2CCC(CCn3cccn3)CC2)c(C)o1`, the cytotoxicity at 10 µM was -5.27%. For `CCN1CCCC(NC(=O)CCn2c(C(F)F)cc3cccnc32)C1` (stereo not drawn), the cytotoxicity at 10 µM was -0.212%.

As for `COc1ccc(CN2CCN(C(C)=O)CC2)cc1SC(F)(F)F`, the cytotoxicity at 10 µM turned out to be 7.31%. The figure for `O=C1CCC(C(=O)N2CCC(Cn3cc(C4CCCC4)nn3)CC2)=NN1` is 5.14%.

Turning to `Cc1ncc(C(=O)NC2CCN(CCOc3ccc(Br)cc3)CC2)s1`, the cytotoxicity at 10 µM turned out to be 7.28%. The figure for `O=C(NC1CCCC1)c1cnn2c(-c3ccco3)ccnc12` is 10.2%; for `Cc1cccc(C(C(=O)NCC2(O)CCCCC2)N(C)C)c1` (stereo not drawn) it is -8.82%; for `CCN1CCCC1CNC(=O)Cc1c(C)n[nH]c1-c1ccc(F)cc1` (stereo not drawn) it is -3.02%. The figure for `CC(C)c1cc(=O)[nH]c(-c2ccccc2CN2CCCC2C)n1` (stereo not drawn) is 10.4%; for `CC(CS(C)(=O)=O)NC(=O)N1CC2(CCCC2)c2ccccc21` (stereo not drawn) it is -4.34%. The figure for `Cc1noc(C)c1CN1CCc2ncc(CN3CCCC3)n2CC1` is 0.78%; for `CCc1noc(C(C)N2CCN(Cc3nc(C)c(C)o3)CC2)n1` (stereo not drawn) it is -1.71%; for `COc1cc(CC(O)CC#N)c(OC)c2c1OCO2` (stereo not drawn) it is -6.32%. In the case of `O=C(c1ccnnc1)N1C[C@H]2CN(Cc3cccc(F)c3)C(=O)[C@H]2C1`, the cytotoxicity at 10 µM is -77.3%. The figure for `CCOC(=O)Cc1csc(NC(=O)c2cc3n(n2)CCCO3)n1` is -11.9%. As for `Cc1cc(N(C)Cc2cc(C)on2)n2nc(C)c(C)c2n1`, the figure is 19.2%.

With `Cc1cncc(C(=O)N2CCCC(O)(CO)C2)c1` (stereo not drawn), the cytotoxicity at 10 µM was found to be 2.09%.

Take `Cc1cccc(CN2CCCC2c2cncc(Nc3nncs3)n2)c1` (stereo not drawn): the cytotoxicity at 10 µM was -3.47%. In the case of `Cc1oc(-c2cccc(F)c2)nc1CN1CCOCS1(=O)=O`, the cytotoxicity at 10 µM amounted to 2.74%. As for `CC(=O)NC1CCCc2c1[nH]c1ccc(F)cc21` (stereo not drawn), the figure is -4.41%; as for `COCCS(=O)(=O)NC(C)c1ccccc1Br` (stereo not drawn), 1.02%; as for `O=C(CCc1ccc(Cl)s1)N1CCC(N2CCNC2=O)CC1`, 2.6%. The figure for `Cc1nn(C)c(N2CCOCC2)c1CNC1CCc2ccccc21` (stereo not drawn) is -0.704%; for `COCc1noc(CC2CN(c3ncnc4sc(C)c(C)c34)CCO2)n1` (stereo not drawn) it is -0.649%. As for `COc1ccc(CCN(C)C(C(=O)O)c2ccc(F)c(C)c2)cc1OC` (stereo not drawn), the figure is 2.93%; as for `CNCC(=O)N1CC(c2cc(Nc3ncccn3)nc(C)n2)C1`, 4.19%; as for `N#Cc1ccc(CN2CCC(c3ccnn3CCO)CC2)cc1`, -1.72%. In the case of `CCOCCC(=O)NCCNc1nccc(C(F)(F)F)n1`, the cytotoxicity at 10 µM was 2.88%.

As to `O=C(NCc1ccccn1)[C@@H]1COC[C@H]2CN(c3ncccn3)C[C@H]21`, the cytotoxicity at 10 µM worked out at 7.31%. As for `O=C(NCCNc1ncccn1)N1CCN(Cc2cccnc2)CC1`, the figure is -3.71%; as for `O=C(O)C1c2nc[nH]c2CCN1Cc1ccc(-c2ccccc2)s1` (stereo not drawn), -9.35%. As for `CN(Cc1ccoc1)C(=O)Cn1ncc(N(C)C)cc1=O`, the figure is 7.68%; as for `O=C(CN1CCC(c2cccc(F)c2)C1)NCc1ccco1` (stereo not drawn), -7.88%; as for `CC(C)CN1C[C@H]2CCN(C(=O)NC3CCCC3)CC[C@H]2S1(=O)=O`, 7.31%. The figure for `COc1ccc2nc(C3CC3)cc(C(=O)NCc3ncnn3C)c2c1` is -8.06%; for `Cc1nc(CN2CCO[C@@H]3CNCC[C@@H]3C2)cs1` it is 4.47%; for `Cc1cnn(CCNCc2csc(-c3ccccc3)n2)c1` it is -9.48%.

With `Cc1nc(CN2CCc3cc(C(=O)O)c(N(C)C)nc3CC2)cs1`, the cytotoxicity at 10 µM amounted to 3.42%. In the case of `O=C(CC(F)(F)F)Nc1cc(F)ccc1OCC1CCCO1` (stereo not drawn), the cytotoxicity at 10 µM turned out to be 5.48%.

As for `c1ccc2c(c1)CC(Cc1cc(N3CCCC3)cnn1)CCO2` (stereo not drawn), the cytotoxicity at 10 µM was -5.5%. The figure for `CS(=O)(=O)NCc1cnc2n1CCN(Cc1cccs1)CC2` is 3.04%. As to `CCN1CCOCC2(CCCN(C(=O)c3ccncc3F)C2)C1` (stereo not drawn), the cytotoxicity at 10 µM is -3.16%. As for `Cc1ccc(SCCN(C)C(=O)c2cn(CCN)nn2)cc1`, the figure is -4.7%; as for `Cc1c(NC(=O)CN(C)S(C)(=O)=O)cccc1OC1CCCC1`, -0.302%. The figure for `CN(C)c1ccc(-c2nnc([C@H]3CCN(C4CCCCC4)C3)o2)cc1` is 0.174%; for `CC(C)(O)C1CCN(C(=O)Nc2nc(-c3ccccc3)ns2)CC1` it is 5.68%; for `CN(C)c1nc2n(c(=O)n1)CCN2C(=O)Nc1ccccc1` it is 4.73%. The figure for `Cc1nc(C)n(CC2CCCN(Cc3cccc(F)c3F)C2)n1` (stereo not drawn) is -10.3%; for `O=C(Cc1n[nH]c(-c2cncc(Br)c2)n1)NCc1ccccn1` it is -1.39%.

Turning to `CC(=O)N(Cc1ncc(C)o1)C1CCN(Cc2cc(C)on2)C1` (stereo not drawn), the cytotoxicity at 10 µM is -5.03%.

On to `COCCCN(Cc1ccccn1)S(=O)(=O)Cc1ccccc1`, for which the cytotoxicity at 10 µM was 14.4%. The figure for `O=c1[nH]c(-c2cccnc2)nc2c1CCN(S(=O)(=O)N1CCCC1)C2` is 0.384%; for `O=C(Nc1cccc(CNCc2csc(Br)c2)c1)C1CC1` it is 7.97%.

For `Cc1nc(CCCNC(=O)Nc2cc(F)cc(F)c2)n[nH]1`, the cytotoxicity at 10 µM is -8.39%. As to `CC(c1nc(C2CC2)no1)N(C)Cc1ccc(Cl)cc1` (stereo not drawn), the cytotoxicity at 10 µM worked out at 3.74%.

Turning to `CC(C)c1nc(CN2CCCC2CN2CCCC2)cs1` (stereo not drawn), the cytotoxicity at 10 µM was 6.72%. As for `O=C(CN1CCCC1)N1CCCC(c2cc(=O)n3c(n2)CCCCC3)C1` (stereo not drawn), the figure is -13.7%. As for `Cc1cnn(C2CN(CC(=O)NCCCc3ccccc3)C2)c1`, the figure is 0.555%. The figure for `Cc1cc(C(=O)NC2CCC3(CCC(=O)N3)CC2)no1` (stereo not drawn) is 4.23%; for `CS(=O)(=O)N1CCN(CC(O)COc2ccc(F)cc2)CC1` (stereo not drawn) it is 6.11%; for `CCc1ncnc2c1CCN(Cc1ccc3c(c1)OCO3)CC2` it is -139%. In the case of `Cc1cc(NC(=O)CC2(Cn3cnnn3)CCCCC2)nn1C`, the cytotoxicity at 10 µM turned out to be 10.4%.

Turning to `COc1c(C2CCCN2C(=O)c2cnccn2)c(C)nn1C` (stereo not drawn), the cytotoxicity at 10 µM was 0.501%. As for `CS(=O)(=O)N1CCc2c(cccc2NC(=O)CC(F)(F)F)C1`, the figure is 5.06%; as for `COc1ccc(CC2(CO)CCN(c3cc(N)ncn3)CC2)cc1`, -12.9%; as for `O=C(O)C1CCN(C(=O)Cn2ccc3c(Cl)cccc32)CC1`, -3.91%.

Consider `CC(=O)N1Cc2ccccc2C[C@H]1C(=O)Nc1ccccn1`, for which the cytotoxicity at 10 µM is -3.09%. For `CN(C)CCN(Cc1ccc(C(F)(F)F)cc1)C(=O)c1cc[nH]n1`, the cytotoxicity at 10 µM was 3.95%. The figure for `COCCN1C(=O)CC(c2cccnc2)C12CCN(C(=O)C1CC1)CC2` (stereo not drawn) is -104%; for `C=C(C)CN(CC)C(=O)CN(C)C1CCc2ccccc21` (stereo not drawn) it is -11.6%. The figure for `CC(C)c1noc(Cn2ncn3cccc3c2=O)n1` is -4.1%; for `Cc1cc(-n2cncn2)ccc1C(=O)N(CC(F)(F)F)C(C)C` it is -3.72%; for `CCOCc1ncn2c1CN(C(=O)Nc1ccccc1CC)CC2` it is 7.45%. `COc1cc(F)c(S(=O)(=O)N2CCN(C)Cc3ccccc32)cc1OC`: the cytotoxicity at 10 µM amounted to 3.84%. As for `COc1ccc(F)c(-c2cc(NCCO)nc(N)n2)c1`, the figure is -1.21%.

The values are drawn from ChEMBL document CHEMBL4513216, “Probing the Open Global Health Chemical Diversity Library for Multistage-Active Starting Points for Next-Generation Antimalarials” (ACS Infect Dis, 2020).
